Measurements reported in ChEMBL document CHEMBL1146343, “Synthesis and activity of Combretastatin A-4 analogues: 1,2,3-thiadiazoles as potent antitumor agents” (Bioorg Med Chem Lett, 2007).
Active and inactive are the calls of the source. The rule behind the calls is not given here.

How the values were obtained:
HL-60 = experiment: Antiproliferative activity against human HL60 cells; format: functional, cell-based
Procedure, shortened: (§1)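 Antiproliferative testing against human HL-60 myeloid leukemia, HCT-116 colon adenocarcinoma and HMEC-1 microvascular endothelial cells; each experiment run independently at least three times, values given with SD.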

Tubulin = experiment: Inhibition of tubulin polymerization; format: protein-complex assay, Homo sapiens
HCT-116 = experiment: Antiproliferative activity against human HCT116 cells; format: functional, cell-based; procedure, shortened: as §1
[1] = Antiproliferative activity against human HMEC1 cells; format: cell-based; details: HMEC-1; procedure, shortened: as §1
HMEC-1 [2] = experiment: Disruption of cytoskeleton in HMEC1 cells at 1 uM after 30 mins; format: functional, cell-based; details: Homo sapiens
Procedure, shortened: (§2)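 HMEC-1 cells grown on slides, exposed 30 min at 1 μM, fixed in 3% formaldehyde, permeabilized with 0.1% Triton X-100, stained with primary antibody then Alexa488 secondary; nuclei counterstained with DAPI in mounting medium; imaged by confocal microscopy.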

Mus musculus = experiment: Effect on body weight in mouse implanted with S180 cells at 100 mg/kg, ip after 7 days; format: functional, CCRF S-180; details: route intraperitoneal
Procedure, shortened: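 S180 sarcoma-bearing mice given daily i.p. doses for 4–7 days, 10 mice per group with saline controls; body weight recorded at start and end, surviving mice counted at end of treatment.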

CCRF S-180 = experiment: Antitumor activity in mouse implanted with S180 cells at 100 mg/kg, ip after 7 days; format: functional; details: CCRF S-180, ip, 168 h, route intraperitoneal
Procedure, shortened: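 Mice bearing transplanted S180 sarcoma dosed i.p. daily for 4–7 days (10 per group, saline control group of 20); animals then euthanized, tumors excised and weighed; inhibition rate from tumor weight versus saline controls; significance p < 0.01.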

HMEC-1 [3] = experiment: Effect on alteration in morphology of HMEC1 cells at 1 uM after 30 mins; format: functional, cell-based; details: Homo sapiens; procedure, shortened: as §2

SMILES	IC50 (HL-60) [µM]	IC50 (Tubulin) [µM]	IC50 (HCT-116) [µM]	IC50 [1] [µM]	Activity (HMEC-1 [2])	Activity (Mus musculus) [g]	inhibition in vivo at 100 mg/kg (CCRF S-180) [%]	Activity (HMEC-1 [3])
COc1ccc(-c2nnsc2-c2cc(OC)c(OC)c(OC)c2)cc1[N+](=O)[O-]	> 1		> 1	> 1				
COc1cc(-c2nnsc2-c2ccc(F)cc2)cc(OC)c1OC			> 1	> 1				
COc1cc(-c2snnc2-c2ccc(F)cc2)cc(OC)c1OC	> 1		> 1	> 1				
COc1ccc(-c2nnsc2-c2cc(OC)c(OC)c(OC)c2)cc1OC	> 1		> 1	> 1				
COc1cc(-c2nnsc2-c2ccc([N+](=O)[O-])cc2)cc(OC)c1OC	> 1		> 1	> 1				
COc1cc(-c2snnc2-c2ccc3c(c2)OCO3)cc(OC)c1OC	> 1		> 1	> 1				

Stronger by IC50 (HCT-116), values ahead:

IC50 (HL-60) [µM]	IC50 (Tubulin) [µM]	IC50 (HCT-116) [µM]	SMILES	IC50 [1] [µM]	Activity (HMEC-1 [2])	Activity (Mus musculus) [g]	inhibition in vivo at 100 mg/kg (CCRF S-180) [%]	Activity (HMEC-1 [3])
0.537		0.616	COc1ccc(-c2nnsc2-c2cc(OC)c(OC)c(OC)c2)cc1	> 1				
0.0502		0.0866	COc1cc(-c2nnsc2-c2ccc3c(c2)OCO3)cc(OC)c1OC	0.0739				
0.0409	0.86	0.0704	COc1ccc(-c2nnsc2-c2cc(OC)c(OC)c(OC)c2)cc1O	0.041				
0.0134	2.13	0.0302	COc1ccc(-c2snnc2-c2cc(OC)c(OC)c(OC)c2)cc1[N+](=O)[O-]	0.0264	Active	21.8	64.2	Active
